# Assay results from article PMC9008867 (Therapeutic Advances in Medical Oncology, 2022).
# “And” between values parts separate entries of the source, which are not always exact repeats. Equal values may be shown once. Read-outs that look alike come from different tables or passages of the source.
# Legend:
# [1] = system: Asian patients with advanced or metastatic malignancies; assay: Adverse events; type: in vivo, human; settings: Schedule 3; patients n (%)
# Outline: (§1)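 Test compound given orally by schedule. Schedule 1: Mon/Thu, 28-day cycle. Schedule 2: Mondays weekly, 28-day cycle. Schedule 3: Mon/Wed for 2 of 3 weeks, 21-day cycle. Schedule 4: Mon/Wed/Fri, 28-day cycle. All patients received anorexia/nausea prophylaxis. AEs were recorded up to 30 days after the last dose and graded every 2 weeks for cycles 1–2, then every 4 weeks.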
# [2] = system: Asian patients with advanced or metastatic malignancies; assay: Adverse events; type: in vivo, human; settings: Schedule 4; patients n (%)
# Outline: as §1
# [3] = system: Asian patients with advanced or metastatic malignancies; type: in vivo, human
# [4] = Plasma selinexor pharmacokinetics; type: in vivo, human
# XPO1 = XPO1 mRNA expression in PBMCs/leukocytes by qRT-PCR pre and post dose; type: in vivo, human; settings: 40 and 50 mg/m^2, 10 patients assessed
# [5] = system: advanced or metastatic malignancies; assay: Antitumour response; type: in vivo, human
# Outline: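 Solid tumours were imaged by CT or MRI and scored by RECIST 1.1. NHL was scored by IWG criteria; CTCL by consensus criteria with mSWAT skin scoring plus nodes, blood and viscera. Response was documented at least once at 8 weeks, then every two cycles. Evaluable patients had ≥1 dose and ≥1 postbaseline scan. Expansion dosing: flat 60 mg on days 1, 4, 8, 11 of 21-day cycles.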
# leukocytes = settings: cited from earlier work
# [6] = system: human melanoma cell lines; settings: cited from earlier work
# [7] = expansion phase, with drug holiday and pre-emptive antiemetic regimen
# [8] = all dose levels, 74 evaluable patients
# [9] = phase 1b expansion cohort, 35 evaluable patients
smiles,measurement,setting,value
O=C(/C=C\n1cnc(-c2cc(C(F)(F)F)cc(C(F)(F)F)c2)n1)NNc1cnccn1 [selinexor],"Abdominal discomfort, Any grade",[1],3 (20) %
same,"Abdominal discomfort, G1/G2",[1],3 (20) %
same,"Anaemia, Any grade",[1],3 (20) %
same,"Anorexia, Any grade",[1],11 (73.33) %
same,"Conjunctivitis, Any grade",[1],1 (6.66) %
same,"Constipation, Any grade",[1],1 (6.66) %
same,"Dehydration, Any grade",[1],2 (13.33) %
same,"Diarrhoea, Any grade",[1],5 (33.33) %
same,"Dry skin, Any grade",[1],1 (6.66) %
same,"Dysgeusia, Any grade",[1],2 (13.33) %
same,"Edema, Any grade",[1],1 (6.66) %
same,"Fatigue, Any grade",[1],13 (86.66) %
same,"Giddiness, Any grade",[1],2 (13.33) %
same,"Hypocalcaemia, Any grade",[1],1 (6.66) %
same,"Hypokalaemia, Any grade",[1],4 (26.66) %
same,"Hypomagnesemia, Any grade",[1],6 (40) %
same,"Hyponatremia, Any grade",[1],13 (86.66) %
same,"Hypophosphatemia, Any grade",[1],6 (40) %
same,"Increased flatulence, Any grade",[1],1 (6.66) %
same,"Increased flatulence, G1/G2",[1],1 (6.66) %
same,"Lethargy, Any grade",[1],1 (6.66) %
same,"Nausea, Any grade",[1],4 (26.66) %
same,"Thrombocytopenia, Any grade",[1],4 (26.66) %
same,"Vomiting, Any grade",[1],5 (33.33) %
same,"Weight loss, Any grade",[1],4 (26.66) %
same,"Abdominal discomfort, Any grade",[2],2 (18.18) %
same,"Abdominal discomfort, G1/G2",[2],2 (18.18) %
same,"Anaemia, Any grade",[2],3 (27.27) %
same,"Anorexia, Any grade",[2],5 (45.45) %
same,"Cataract, Any grade",[2],1 (9.09) %
same,"Diarrhoea, Any grade",[2],4 (36.36) %
same,"Dysgeusia, Any grade",[2],2 (18.18) %
same,"Dyspnoea/Shortness of breath, Any grade",[2],3 (27.27) %
same,"Dyspnoea/Shortness of breath, G1/G2",[2],2 (18.18) %
same,"Dyspnoea/Shortness of breath, G3/G4",[2],1 (9.09) %
same,"Fatigue, Any grade",[2],11 (100) %
same,"Hypocalcaemia, Any grade",[2],1 (9.09) %
same,"Hypokalaemia, Any grade",[2],1 (9.09) %
same,"Hypomagnesemia, Any grade",[2],3 (27.27) %
same,"Hyponatremia, Any grade",[2],10 (90.90) %
same,"Hypophosphatemia, Any grade",[2],1 (9.09) %
same,"Nausea, Any grade",[2],2 (18.18) %
same,"Neutropenia, Any grade",[2],1 (9.09) %
same,"Thrombocytopenia, Any grade",[2],6 (54.54) %
same,"Vomiting, Any grade",[2],2 (18.18) %
same,"Weight loss, Any grade",[2],3 (27.27) %
same,tolerability,"[3]; 60 mg twice a week, 2 out of 3 weeks, Asian patients",well tolerated
same,Grade 3 fatigue,[3]; dose expansion phase,8%
same,grade 3 or 4 anaemia,[3]; dose expansion phase,2%
same,grade 3 or 4 hyponatremia,[3]; dose expansion phase,23%
same,grade 3 or 4 thrombocytopenia,[3]; dose expansion phase,5%
same,grade 3 or 4 vomiting,[3]; dose expansion phase,5%
same,patients with grade 3 or 4 cytopenias,[3]; expansion phase,less than 3%
same,grade 3 or more nausea,[3]; [7],no grade 3 or more nausea
same,incidence of nausea,[3]; [7],30%
same,deaths,"[3]; phase 1b expansion cohort, none attributed to the study drug",Five
same,"Abdominal discomfort, Any grade","[3]; phase 1b, patients n (%)",5 (13.15) %
same,"Abdominal discomfort, G1/G2","[3]; phase 1b, patients n (%)",4 (10.52) %
same,"Abdominal discomfort, G3/G4","[3]; phase 1b, patients n (%)",1 (2.63) %
same,"Abdominal distension, Any grade","[3]; phase 1b, patients n (%)",1 (2.63) %
same,"Abdominal distension, G3/G4","[3]; phase 1b, patients n (%)",1 (2.63) %
same,"Abnormal thyroid function, Any grade","[3]; phase 1b, patients n (%)",2 (5.26) %
same,"Abnormal thyroid function, G1/G2","[3]; phase 1b, patients n (%)",2 (5.26) %
same,"Acute kidney injury, Any grade","[3]; phase 1b, patients n (%)",1 (2.63) %
same,"Acute kidney injury, G1/G2","[3]; phase 1b, patients n (%)",1 (2.63) %
same,"Anaemia, Any grade","[3]; phase 1b, patients n (%)",6 (15.78) %
same,"Anorexia, Any grade","[3]; phase 1b, patients n (%)",18 (47.36) %
same,"Ascites, Any grade","[3]; phase 1b, patients n (%)",2 (5.26) %
same,"Asthenia, Any grade","[3]; phase 1b, patients n (%)",1 (2.63) %
same,"Back pain, Any grade","[3]; phase 1b, patients n (%)",2 (5.26) %
same,"Blurring of vision, Any grade","[3]; phase 1b, patients n (%)",3 (7.89) %
same,"Blurring of vision, G1/G2","[3]; phase 1b, patients n (%)",3 (7.89) %
same,"Constipation, Any grade","[3]; phase 1b, patients n (%)",6 (15.78) %
same,"Cough, Any grade","[3]; phase 1b, patients n (%)",2 (5.26) %
same,"Dehydration, Any grade","[3]; phase 1b, patients n (%)",2 (5.26) %
same,"Diarrhoea, Any grade","[3]; phase 1b, patients n (%)",10 (26.31) %
same,"Dysgeusia, Any grade","[3]; phase 1b, patients n (%)",12 (31.57) %
same,"Dyspnoea/Shortness of breath, Any grade","[3]; phase 1b, patients n (%)",2 (5.26) %
same,"Dyspnoea/Shortness of breath, G1/G2","[3]; phase 1b, patients n (%)",2 (5.26) %
same,"Fever, Any grade","[3]; phase 1b, patients n (%)",2 (5.26) %
same,"Giddiness, Any grade","[3]; phase 1b, patients n (%)",3 (7.89) %
same,"Hyperglycaemia, Any grade","[3]; phase 1b, patients n (%)",2 (5.26) %
same,"Hypersalivation, Any grade","[3]; phase 1b, patients n (%)",1 (2.63) %
same,"Hyperuricaemia, Any grade","[3]; phase 1b, patients n (%)",1 (2.63) %
same,"Hypocalcaemia, Any grade","[3]; phase 1b, patients n (%)",1 (2.63) %
same,"Hypokalaemia, Any grade","[3]; phase 1b, patients n (%)",7 (18.42) %
same,"Hypomaganesemia, Any grade","[3]; phase 1b, patients n (%)",3 (7.89) %
same,"Hyponatremia, Any grade","[3]; phase 1b, patients n (%)",20 (52.63) %
same,"Hypophosphataemia, Any grade","[3]; phase 1b, patients n (%)",5 (13.15) %
same,"Increased creatinine, Any grade","[3]; phase 1b, patients n (%)",2 (5.26) %
same,"Increased creatinine, G1/G2","[3]; phase 1b, patients n (%)",2 (5.26) %
same,"Lethargy, Any grade","[3]; phase 1b, patients n (%)",1 (2.63) %
same,"Loss of Appetite, Any grade","[3]; phase 1b, patients n (%)",8 (21.05) %
same,"Mood swing, Any grade","[3]; phase 1b, patients n (%)",1 (2.63) %
same,"Mucositis, Any grade","[3]; phase 1b, patients n (%)",2 (5.26) %
same,"Nausea, Any grade","[3]; phase 1b, patients n (%)",12 (31.57) %
same,"Peripheral neuropathy, Any grade","[3]; phase 1b, patients n (%)",2 (5.26) %
same,"Peripheral neuropathy, G1/G2","[3]; phase 1b, patients n (%)",2 (5.26) %
same,"Pneumonia, Any grade","[3]; phase 1b, patients n (%)",1 (2.63) %
same,"Pulmonary embolism, Any grade","[3]; phase 1b, patients n (%)",1 (2.63) %
same,"Pulmonary embolism, G1/G2","[3]; phase 1b, patients n (%)",1 (2.63) %
same,"Raised amylase/lipase, Any grade","[3]; phase 1b, patients n (%)",1 (2.63) %
same,"Raised amylase/lipase, G1/G2","[3]; phase 1b, patients n (%)",1 (2.63) %
same,"Raised amylase/lipase, G3/G4","[3]; phase 1b, patients n (%)",1 (2.63) %
same,"Reflux, Any grade","[3]; phase 1b, patients n (%)",1 (2.63) %
same,"Rt buttock pain, Any grade","[3]; phase 1b, patients n (%)",1 (2.63) %
same,"Rt leg pain, Any grade","[3]; phase 1b, patients n (%)",1 (2.63) %
same,"Thrombocytopenia, Any grade","[3]; phase 1b, patients n (%)",6 (15.78) %
same,"Transaminitis, Any grade","[3]; phase 1b, patients n (%)",3 (7.89) %
same,"URTI, Any grade","[3]; phase 1b, patients n (%)",1 (2.63) %
same,"Urinary retention, Any grade","[3]; phase 1b, patients n (%)",1 (2.63) %
same,"Vomiting, Any grade","[3]; phase 1b, patients n (%)",8 (21.05) %
same,"Weight loss, Any grade","[3]; phase 1b, patients n (%)",6 (15.78) %
same,AUC0-8 dose proportionality,"[4]; among 40, 50 and 60 mg/m^2 doses",dose-proportional
same,predose concentrations after multiple doses,[4]; cycle 1 day 15 or cycle 2 day 8/day 15,either 0 or close to 0
same,AUC(0-t),"[4]; human, plasma, oral, 40 mg/m2",5340 ± 1540 ng·h/mL
same,Cmax,"[4]; human, plasma, oral, 40 mg/m2",567 ± 159 ng/mL
same,Tmax,"[4]; human, plasma, po, 60 mg/m2",1 to 4 h
same,mean T1/2,"[4]; oral, 40-60 mg/m^2",~ 6 h
same,patients with at least twofold induction of XPO1 mRNA,XPO1; 4 h post dose,nine
same,patients with greater than twofold mRNA increases in XPO1,XPO1; 8 h post dose,all 10 patients
same,patients with prolonged stable disease of more than 12 weeks,[5]; [8],10
same,prolonged stable disease of more than 12 weeks,[5]; [8],13.5% and 13%
same,patients with confirmed partial response,"[5]; all dose levels, 74 evaluable, two DLBCL, one Hodgkin's lymphoma, one thymoma",four
same,at least stable disease or better as best response,[5]; [9],37.1%
same,patients with at least stable disease or better as best response,[5]; [9],13
same,patients with prolonged stable disease of more than 12 weeks,"[5]; phase 1b expansion cohort, all colorectal cancer",four
same,objective response (confirmed complete and partial response rate),[5]; whole study,8%
same,PD-1 and CTLA4 gene expression,leukocytes,increase
same,PD-L1 gene expression,[6],induced
